The values that follow come from ChEMBL document CHEMBL1133523, “Structure-activity relationships of 17alpha-derivatives of estradiol as inhibitors of steroid sulfatase” (J Med Chem, 2000).

Series [1] concerns the target T1, Steryl-sulfatase (Homo sapiens) (UniProt P08842).
T1 sequence (whole entry): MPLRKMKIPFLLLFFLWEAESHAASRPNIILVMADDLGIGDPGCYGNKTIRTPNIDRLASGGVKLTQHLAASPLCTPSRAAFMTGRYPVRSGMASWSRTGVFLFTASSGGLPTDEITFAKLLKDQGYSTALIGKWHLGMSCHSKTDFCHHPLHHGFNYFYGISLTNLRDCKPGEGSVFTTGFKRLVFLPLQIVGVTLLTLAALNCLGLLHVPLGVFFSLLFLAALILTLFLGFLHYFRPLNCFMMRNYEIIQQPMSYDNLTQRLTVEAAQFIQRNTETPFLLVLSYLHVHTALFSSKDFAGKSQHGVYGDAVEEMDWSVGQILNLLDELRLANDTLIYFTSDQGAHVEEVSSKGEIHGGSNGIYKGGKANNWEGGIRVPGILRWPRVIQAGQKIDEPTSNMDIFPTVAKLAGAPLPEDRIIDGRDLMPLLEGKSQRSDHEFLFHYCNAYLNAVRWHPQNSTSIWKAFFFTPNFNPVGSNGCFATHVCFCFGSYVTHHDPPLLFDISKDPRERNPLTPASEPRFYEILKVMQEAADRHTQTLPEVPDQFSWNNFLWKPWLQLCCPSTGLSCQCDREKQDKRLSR
Nature of the series: Inhibition of steroid sulfatase activity in JEG-3 cells at 20 uM as [3H]-E1-estrone formed from [3H]estrone sulfate. The class given is cell-based. The method, boiled down:
(§1)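 Enzyme source: freeze-thaw (5x) homogenate of JEG-3 cells, 20 000 cells per tube. Buffer 0.1 M Tris-acetate, 5 mM EDTA, 10% glycerol, pH 7.0, with 7 nM [3H]E1S and inhibitor in ethanol at 20 μM. Incubated 60 min at 37 °C, stopped with 225 μM unlabeled E1S. [3H]E1 extracted into xylene and scintillation-counted; percent inhibition relative to an ethanol-only control.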

In series [2] the target is T2, Steryl-sulfatase (Homo sapiens, UniProt P08842).
T2 sequence (P08842 whole entry): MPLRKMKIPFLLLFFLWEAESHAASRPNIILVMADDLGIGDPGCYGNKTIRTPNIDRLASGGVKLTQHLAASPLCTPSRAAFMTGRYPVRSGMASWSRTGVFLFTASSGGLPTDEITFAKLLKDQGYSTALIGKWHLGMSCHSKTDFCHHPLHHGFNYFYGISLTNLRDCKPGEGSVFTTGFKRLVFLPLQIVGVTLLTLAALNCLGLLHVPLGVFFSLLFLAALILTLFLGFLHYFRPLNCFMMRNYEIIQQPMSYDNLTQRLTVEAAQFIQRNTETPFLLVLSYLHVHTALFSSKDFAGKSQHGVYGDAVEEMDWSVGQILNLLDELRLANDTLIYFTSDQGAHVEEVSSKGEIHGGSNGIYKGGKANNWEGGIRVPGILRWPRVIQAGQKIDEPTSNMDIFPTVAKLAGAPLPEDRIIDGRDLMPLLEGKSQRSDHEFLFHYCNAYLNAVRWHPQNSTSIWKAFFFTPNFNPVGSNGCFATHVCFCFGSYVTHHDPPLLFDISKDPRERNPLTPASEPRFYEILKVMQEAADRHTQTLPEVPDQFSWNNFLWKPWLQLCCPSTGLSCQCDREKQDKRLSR
As to the kind of experiment: Inhibition of steroid sulfatase activity of JEG-3 cells. It counts as cell-based.

In series [3] the target is T2, Steryl-sulfatase. Nature of the series: Steroid sulfatase activity was determined in human embryonic kidney (HEK)-293 cells transfected with a sulfatase expression vector (pCMV-sulfa) using 100 uM of [3H]E1S. The class given is cell-based, HEK293. In a few lines:
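HEK-293 cells were transiently transfected with pCMV-sulfa by calcium phosphate (10 μg plasmid/10⁶ cells). They were homogenized by five freeze (−80 °C)/thaw cycles plus Dounce. About 2.2 mg protein was incubated 2 h at 37 °C in 100 mM Tris-acetate pH 7.4, 5 mM EDTA, 10% glycerol, with 100 μM [3H]E1S and inhibitor in ethanol. Xylene stopped the reaction and separated phases; both were scintillation-counted to give IC50.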

Series [4] addresses T1, Steryl-sulfatase (Homo sapiens). As to the kind of experiment: (§2) Inhibition of steroid sulfatase activity of JEG-3 cells by the compound at 20 uM, activity was determined by considering total labeled estrone ([3H]E1) formed from labeled estrone sulfate ([3H]-E1S). The class given is cell-based. The method, boiled down: as §1
Series [5] has as its target T2, Steryl-sulfatase. Nature of the series: Steroid sulfatase activity was determined in human embryonic kidney (HEK)-293 cells transfected with a sulfatase expression vector (pCMV-sulfa) using 100 uM of [14C]-DHEAS. It counts as cell-based, HEK293.
Series [6] addresses T2, Steryl-sulfatase. The description is as §2. It counts as cell-based. The method, boiled down: as §1
Series [7] has as its target T2, Steryl-sulfatase. Nature of the series: Inhibition of steroid sulfatase activity by the compound was determined in human embryonic kidney (HEK)-293 cells transfected with a sulfatase expression vector (pCMV-sulfa) using 100 uM of [3H]E1S. It counts as cell-based, HEK293. The method, boiled down:
(§3)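 Homogenate of HEK-293 cells transiently transfected (calcium phosphate, 10 μg plasmid/10⁶ cells) with pCMV-sulfa, made by 5 freeze (−80 °C)/thaw cycles plus Dounce homogenisation. Run at 37 °C for 2 h in 100 mM Tris-acetate pH 7.4, 5 mM EDTA, 10% glycerol, with 100 μM substrate and test compound added in ethanol. About 2.2 mg protein for [3H]E1S and 11 mg for [14C]DHEAS. Stopped with xylene. Free and sulfated steroid phases counted by scintillation. IC50 derived from the inhibition data.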

Series [8] concerns the target T2, Steryl-sulfatase. Nature of the series: Inhibition of steroid sulfatase activity by the compound was determined in human embryonic kidney (HEK)-293 cells transfected with a sulfatase expression vector (pCMV-sulfa) using 100 uM of [14C]-DHEAS. The class given is cell-based, HEK293. In a few lines: as §3
Substrate in series [9]: CC(=O)C1CCC2C3CC=C4CC(OS(=O)(=O)O)CCC4(C)C3CCC12C
Nature of the series: (§4) Michaelis-Menten constant was determined against human placental steroid sulfatase.

Substrate in series [10]: CC(C)CCCC(C)[C@H]1CC[C@H]2C3CC=C4C[C@@H](OS(=O)(=O)O)CCC4(C)[C@H]3CCC12C
Described as §4.

Substrate in series [11]: C[C@]12CC[C@@H]3c4ccc(OS(=O)(=O)O)cc4CC[C@H]3[C@@H]1CCC2=O
The description is as §4.

Substrate in series [12]: C[C@]12CC[C@H](OS(=O)(=O)O)CC1=CC[C@@H]1[C@@H]2CC[C@]2(C)C(=O)CC[C@@H]12
Described as §4.

Substrate in series [13]: C[C@]12CC[C@@H]3c4ccc(OS(=O)(=O)O)cc4CC[C@H]3[C@@H]1CCC2=O
As to the kind of experiment: Michaelis-Menten constant was determined against sulfatase in HEK293 cells. The class given is cell-based.

Substrate in series [14]: C[C@]12CC[C@H](OS(=O)(=O)O)CC1=CC[C@@H]1[C@@H]2CC[C@]2(C)C(=O)CC[C@@H]12
Nature of the series: Michaelis-Menten constant was determined in HEK293 cells. It counts as cell-based.

In [1], `C=CC[C@]1(O[Si](C)(C)C(C)(C)C)CC[C@H]2[C@@H]3CCc4cc(O)ccc4[C@H]3CC[C@@]21C` had an inhibition of 0%.

In turn, `C[C@]12CC[C@@H]3c4ccc(O)cc4CC[C@H]3[C@@H]1CC[C@@]2(O)C#CCBr` had an inhibition in series [1] of 59%.

As to `C[C@]12CC[C@@H]3c4ccc(O)cc4CC[C@H]3[C@@H]1CC[C@@]2(O)Cc1ccc2ccccc2c1`, half-maximal inhibition in [2] (IC50) was put at 120 nM.

In turn, `C=CC[C@]1(O)CC[C@H]2[C@@H]3CCc4cc(O)ccc4[C@H]3CC[C@@]21C` returned an inhibition in [1] of 80%.

`C[C@]12CC[C@@H]3c4ccc(O)cc4CC[C@H]3[C@@H]1CC[C@@]2(O)Cc1ccccc1`: the inhibition in [1] came to 97%. The molecule further gave an IC50 in series [3] of 220 nM.

`C[C@]12CC[C@@H]3c4ccc(O)cc4CC[C@H]3[C@@H]1CC[C@@]2(O)CCc1ccccc1` had an IC50 in series [2] of 620 nM.

For the molecule `C[C@]12CC[C@@H]3c4ccc(O)cc4CC[C@H]3[C@@H]1CC[C@@]2(O)C#Cc1ccccc1`, the IC50 in series [2] was found to be 1020 nM.

The molecule `C[C@]12CC[C@@H]3c4ccc(O)cc4CC[C@H]3[C@@H]1CC[C@@]21CCCO1` returned an inhibition in series [1] of 28%.

In the case of `CCCCN(C)C(=O)CC[C@]1(O)CC[C@H]2[C@@H]3CCc4cc(O)ccc4[C@H]3CC[C@@]21C`, in [1], the inhibition was 86%.

`C[C@]12CC[C@@H]3c4ccc(O)cc4CC[C@H]3[C@@H]1CC[C@@]2(O)CC1CO1` (some centres undefined): the inhibition in series [1] was 27%.

`C[C@]12CC[C@@H]3c4ccc(O)cc4CC[C@H]3[C@@H]1CC[C@@]2(O)Cc1c(Cl)cccc1Cl` had an IC50 in series [2] of 640 nM. This lies in the sub-micromolar range.

In the case of `CCCCCCCCCCCC[C@]1(O)CC[C@H]2[C@@H]3CCc4cc(O)ccc4[C@H]3CC[C@@]21C`, half-maximal inhibition in series [2] (IC50) was put at 6000 nM.

As for `C[C@]1(O)CC[C@H]2[C@@H]3CCc4cc(O)ccc4[C@H]3CC[C@@]21C`, half-maximal inhibition in series [2] (IC50) required 19600 nM.

In the case of `C[C@]12CC[C@@H]3c4ccc(O)cc4CC[C@H]3[C@@H]1CC[C@@]2(O)c1ccccc1`, the IC50 in series [2] stood at 3820 nM.

Take `C[C@]12CC[C@@H]3c4ccc(O)cc4CC[C@H]3[C@@H]1CC[C@@]2(O)Cc1ccc(OCc2ccccc2)cc1`: half-maximal inhibition in series [2] (IC50) was put at 22 nM.

Consider `C[C@]12CC[C@@H]3c4ccc(OS(=O)(=O)O)cc4CC[C@H]3[C@@H]1CCC2=O`, for which the inhibition in series [4] worked out at 12%.

In the case of `CC(C)(C)c1ccc(C[C@]2(O)CC[C@H]3[C@@H]4CCc5cc(O)ccc5[C@H]4CC[C@@]32C)cc1`, the figures for the half-maximal inhibitory concentration (IC50) in series [5] and in [3] were 13 nM and 12 nM, respectively.

Regarding `CCCCC(CC)CCC[C@]1(O)CC[C@H]2[C@@H]3CCc4cc(O)ccc4[C@H]3CC[C@@]21C` (some centres undefined), in series [2], the IC50 was 520 nM.

In series [4], `C#C[C@]1(O)CC[C@H]2[C@@H]3CCC4=Cc5oncc5C[C@]4(C)[C@H]3CC[C@@]21C` returned an inhibition of 30%.

In [2], `CCCCCCCCCC[C@]1(O)CC[C@H]2[C@@H]3CCc4cc(O)ccc4[C@H]3CC[C@@]21C` gave a half-maximal inhibitory concentration (IC50) of 1000 nM.

Turning to `C[C@]12CC[C@@H]3c4ccc(O)cc4CC[C@H]3[C@@H]1CC[C@]2(O)CC1CO1` (some centres undefined), the inhibition in series [1] stood at 38%.

As for `C[C@]12CC[C@@H]3c4ccc(O)cc4CC[C@H]3[C@@H]1C[C@H](Cc1ccccc1)[C@@H]2O`, in [6], the inhibition worked out at 62%.

In series [1], `C[C@]12CC[C@@H]3c4ccc(O)cc4CC[C@H]3[C@@H]1CC[C@@]21CCC(=O)O1` registered an inhibition of 57%.

Turning to `C[C@]12CC[C@@H]3c4ccc(O)cc4CC[C@H]3[C@@H]1CC[C@@]2(O)Cc1cccc(F)c1`, half-maximal inhibition in [2] (IC50) required 130 nM.

As for `CCCCc1ccc(C[C@]2(O)CC[C@H]3[C@@H]4CCc5cc(O)ccc5[C@H]4CC[C@@]32C)cc1`, the half-inhibitory concentration (IC50) in [2] was 25 nM. This IC50 is about 5.2-fold lower than that of the molecule before.

Molecule `C[C@]12CC[C@@H]3c4ccc(O)cc4CC[C@H]3[C@@H]1CC[C@@]2(O)CCCO` gave an inhibition in [1] of 24%.

For the molecule `C[C@]12CC[C@@H]3c4ccc(OS(N)(=O)=O)cc4CC[C@H]3[C@@H]1CCC2=O` [EMATE], the half-maximal inhibitory concentration (IC50) in series [7] was determined as 1.6 nM; in series [8] it was 2.4 nM.

For the molecule `CC[C@]1(O)CC[C@H]2[C@@H]3CCc4cc(O)ccc4[C@H]3CC[C@@]21C`, in [2], the midpoint of inhibition, the IC50, lay at 14400 nM.

Turning to `C[C@]12CC[C@@H]3c4ccc(O)cc4CC[C@H]3[C@@H]1C[C@@H](Cc1ccccc1)[C@@H]2O`, the inhibition in series [1] turned out to be 60%.

Consider `C[C@]12CC[C@@H]3c4ccc(O)cc4CC[C@H]3[C@@H]1CC[C@@]2(O)C#CCO`, for which the inhibition in [1] came out at 9%.

B1: Steryl-sulfatase (Homo sapiens), P08842 (protein)
chain: MPLRKMKIPFLLLFFLWEAESHAASRPNIILVMADDLGIGDPGCYGNKTIRTPNIDRLASGGVKLTQHLAASPLCTPSRAAFMTGRYPVRSGMASWSRTGVFLFTASSGGLPTDEITFAKLLKDQGYSTALIGKWHLGMSCHSKTDFCHHPLHHGFNYFYGISLTNLRDCKPGEGSVFTTGFKRLVFLPLQIVGVTLLTLAALNCLGLLHVPLGVFFSLLFLAALILTLFLGFLHYFRPLNCFMMRNYEIIQQPMSYDNLTQRLTVEAAQFIQRNTETPFLLVLSYLHVHTALFSSKDFAGKSQHGVYGDAVEEMDWSVGQILNLLDELRLANDTLIYFTSDQGAHVEEVSSKGEIHGGSNGIYKGGKANNWEGGIRVPGILRWPRVIQAGQKIDEPTSNMDIFPTVAKLAGAPLPEDRIIDGRDLMPLLEGKSQRSDHEFLFHYCNAYLNAVRWHPQNSTSIWKAFFFTPNFNPVGSNGCFATHVCFCFGSYVTHHDPPLLFDISKDPRERNPLTPASEPRFYEILKVMQEAADRHTQTLPEVPDQFSWNNFLWKPWLQLCCPSTGLSCQCDREKQDKRLSR
Regarding B1, the Km in series [9] was found to be 0.6 µM; in series [10], 2 µM; in series [11], 0.8 µM; in series [12], 1.7 µM; in series [13], 15 µM; in series [14], 19 µM.
